Results as given in ChEMBL document CHEMBL1799960, “Diadenosine 5',5''-(boranated)polyphosphonate analogues as selective nucleotide pyrophosphatase/phosphodiesterase inhibitors” (J Med Chem, 2010).
Calls of active or inactive are those of the source. No cut-off for these calls is given here.

Experiments:
[1] = biological target: T1, Ectonucleotide pyrophosphatase/phosphodiesterase family member 1 (Homo sapiens, UniProt P22413); test: Inhibition of human NPP1 expressed in COS7 cells assessed as production of p-nitrophenol using pnp-TMP as the substrate after 15 mins […]; type: cell-based, COS-7
T1 sequence (P22413 whole entry): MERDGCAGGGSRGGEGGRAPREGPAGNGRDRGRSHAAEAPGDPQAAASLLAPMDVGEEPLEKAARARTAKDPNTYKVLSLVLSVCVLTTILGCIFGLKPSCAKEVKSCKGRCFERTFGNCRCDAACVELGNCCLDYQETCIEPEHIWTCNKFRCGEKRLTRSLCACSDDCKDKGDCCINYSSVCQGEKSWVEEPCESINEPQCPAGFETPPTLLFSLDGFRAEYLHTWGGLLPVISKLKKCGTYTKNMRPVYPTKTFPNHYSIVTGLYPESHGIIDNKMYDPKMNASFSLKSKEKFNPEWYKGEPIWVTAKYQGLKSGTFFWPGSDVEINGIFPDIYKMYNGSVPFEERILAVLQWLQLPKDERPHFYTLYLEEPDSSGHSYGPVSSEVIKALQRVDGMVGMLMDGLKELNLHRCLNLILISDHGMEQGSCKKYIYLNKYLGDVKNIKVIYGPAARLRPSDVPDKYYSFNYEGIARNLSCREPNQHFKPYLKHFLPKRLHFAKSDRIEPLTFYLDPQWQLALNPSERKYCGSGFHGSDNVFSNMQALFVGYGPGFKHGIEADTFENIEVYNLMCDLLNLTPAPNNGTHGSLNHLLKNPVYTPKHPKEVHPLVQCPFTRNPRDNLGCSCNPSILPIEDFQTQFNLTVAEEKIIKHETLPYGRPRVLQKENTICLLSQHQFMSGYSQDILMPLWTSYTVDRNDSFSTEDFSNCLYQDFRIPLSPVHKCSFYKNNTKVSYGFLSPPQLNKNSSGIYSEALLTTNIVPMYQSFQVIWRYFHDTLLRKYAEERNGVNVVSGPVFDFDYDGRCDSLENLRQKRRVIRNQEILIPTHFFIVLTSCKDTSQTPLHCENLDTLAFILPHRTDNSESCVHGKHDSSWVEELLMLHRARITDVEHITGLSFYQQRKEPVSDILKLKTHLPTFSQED
How it was run: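 Human NPP1 COS-7 extract in Tris pH 8.5 buffer at 37 °C with pnp-TMP; p-nitrophenol read at 405 nm after 15 min. […] Values from Dixon and Cornish-Bowden plots of three independent experiments in triplicate.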

[2] = biological target: T2, Ectonucleotide pyrophosphatase/phosphodiesterase family member 1 (Homo sapiens) (UniProt P22413); test: Activity of human NPP1 expressed in COS7 cells assessed as production of p-nitrophenol using Ap5A as the substrate at 100 uM after 30 mins by malachite green reagent method; type: cell-based; conditions: COS-7
T2 sequence (whole entry): T1 sequence (P22413 whole entry)

[3] = biological target: T2, Ectonucleotide pyrophosphatase/phosphodiesterase family member 1 (Homo sapiens); test: Inhibition of human NPP1 expressed in COS7 cells assessed as production of p-nitrophenol using pnp-TMP as the substrate at 100 uM after 15 mins […]; type: cell-based; conditions: COS-7
How it was run: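 Human NPP1, NPP2 (membrane lysate or conditioned medium for the secreted form) or NPP3 from transfected COS-7 cells, preincubated 3 min at 37 °C in 50 mM Tris pH 8.5 buffer with CaCl2, NaCl and KCl. Substrate and inhibitor both at 100 μM final. pnp-TMP: p-nitrophenol read at 405 nm at 15 min. ATP or Ap5A: stopped at 30 min with perchloric acid, then HPLC. Results as % residual activity versus control; three to six experiments in triplicate.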

[4] = biological target: T2, Ectonucleotide pyrophosphatase/phosphodiesterase family member 1 (Homo sapiens); test: Inhibition of human NPP1 expressed in COS7 cells assessed as production of p-nitrophenol using Ap5A as the substrate at 100 uM after 30 mins […]; type: cell-based; conditions: COS-7
[5] = biological target: 5'-nucleotidase (Homo sapiens) (UniProt P21589); test: Inhibition of human Ecto-5'-nucleotidase expressed in COS7 cells assessed as amount of inorganic phosphate released using AMP as the substrate at 100 uM after 15 mins by malachite green reagent method; conditions: COS-7
Chain of 5'-nucleotidase (Homo sapiens) (P21589 whole entry): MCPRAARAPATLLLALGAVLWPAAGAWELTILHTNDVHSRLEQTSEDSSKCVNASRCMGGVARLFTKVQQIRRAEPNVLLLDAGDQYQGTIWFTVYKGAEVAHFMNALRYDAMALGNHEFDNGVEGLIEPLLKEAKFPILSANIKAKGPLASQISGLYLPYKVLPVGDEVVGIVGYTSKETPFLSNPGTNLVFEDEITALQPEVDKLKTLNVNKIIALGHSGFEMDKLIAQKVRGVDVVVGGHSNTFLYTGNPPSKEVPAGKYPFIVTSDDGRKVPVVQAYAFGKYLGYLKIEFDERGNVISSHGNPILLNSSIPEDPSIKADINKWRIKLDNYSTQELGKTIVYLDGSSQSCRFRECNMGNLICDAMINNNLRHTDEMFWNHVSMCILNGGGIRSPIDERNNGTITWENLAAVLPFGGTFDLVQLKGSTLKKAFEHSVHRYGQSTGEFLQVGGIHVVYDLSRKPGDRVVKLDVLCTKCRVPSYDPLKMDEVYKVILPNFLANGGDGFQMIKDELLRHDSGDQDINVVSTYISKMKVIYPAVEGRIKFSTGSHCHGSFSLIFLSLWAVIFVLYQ

[6] = biological target: T3, Ectonucleoside triphosphate diphosphohydrolase 3 (Homo sapiens) (UniProt O75355); test: Inhibition of human NTPDase3 expressed in COS7 cells assessed as amount of inorganic phosphate released using ATP as the substrate at 100 uM after 15 mins by malachite green reagent method; type: cell-based; conditions: COS-7
T3 sequence (whole entry): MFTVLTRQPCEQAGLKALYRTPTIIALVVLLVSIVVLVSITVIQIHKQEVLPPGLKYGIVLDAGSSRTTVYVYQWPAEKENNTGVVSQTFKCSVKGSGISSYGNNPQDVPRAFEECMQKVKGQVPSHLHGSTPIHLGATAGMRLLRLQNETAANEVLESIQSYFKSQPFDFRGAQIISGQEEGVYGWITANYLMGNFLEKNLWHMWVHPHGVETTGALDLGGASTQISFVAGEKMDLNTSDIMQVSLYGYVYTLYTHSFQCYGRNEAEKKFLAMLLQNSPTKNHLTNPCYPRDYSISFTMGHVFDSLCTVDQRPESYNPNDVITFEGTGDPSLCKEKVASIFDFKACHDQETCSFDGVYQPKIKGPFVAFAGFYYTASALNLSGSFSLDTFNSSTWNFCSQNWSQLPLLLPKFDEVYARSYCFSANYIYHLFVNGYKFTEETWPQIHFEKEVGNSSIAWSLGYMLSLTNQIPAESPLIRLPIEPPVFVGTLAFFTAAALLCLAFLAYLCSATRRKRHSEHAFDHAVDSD
How it was run: (§1)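 Protein extracts of transfected COS-7 cells (ecto-5'-nucleotidase: 100 μM AMP substrate; NTPDases: 100 μM ATP) were preincubated 3 min at 37 °C in Tris-Ringer pH 7.3 with inhibitor at 100 μM final. After 15 min, malachite green stop; Pi read at 630 nm. Activity given as % of substrate-only control. Mean ± SD of three experiments in triplicate.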

[7] = biological target: T4, Ectonucleoside triphosphate diphosphohydrolase 1 (Homo sapiens) (UniProt P49961); test: Inhibition of human NTPDase1 expressed in COS7 cells assessed as amount of inorganic phosphate released using ATP as the substrate at 100 uM after 15 mins by malachite green reagent method; type: cell-based; conditions: COS-7; how it was run: as §1
T4 sequence (whole entry): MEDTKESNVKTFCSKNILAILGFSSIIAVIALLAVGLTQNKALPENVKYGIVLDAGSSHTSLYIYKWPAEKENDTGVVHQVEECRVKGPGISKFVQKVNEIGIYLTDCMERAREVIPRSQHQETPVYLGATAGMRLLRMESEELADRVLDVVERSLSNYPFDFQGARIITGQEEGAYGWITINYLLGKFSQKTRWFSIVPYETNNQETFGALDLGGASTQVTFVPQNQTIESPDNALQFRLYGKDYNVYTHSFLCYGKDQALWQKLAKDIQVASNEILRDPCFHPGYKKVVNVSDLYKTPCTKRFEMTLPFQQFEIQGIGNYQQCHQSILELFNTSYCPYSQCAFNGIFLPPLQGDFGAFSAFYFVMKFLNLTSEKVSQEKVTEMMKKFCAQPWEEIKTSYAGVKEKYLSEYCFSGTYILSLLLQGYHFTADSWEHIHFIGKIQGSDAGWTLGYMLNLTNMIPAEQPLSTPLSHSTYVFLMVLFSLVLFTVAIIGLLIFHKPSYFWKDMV

Row | IC50 [1] [µM] | Ki [1] [µM] | Activity [2] [%] | inhibition [3] [%] | inhibition [4] [%] | inhibition [5] | inhibition [6] [%] | inhibition [7] | Compound
1 | 50 | 51 | 2.3 | > 90 | 60 | 80% | 10 | inactive | Nc1ncnc2c1ncn2[C@H]1C[C@H](O)[C@@H](COP(=O)(O)CP(=O)(O)OP(=O)(O)CP(=O)(O)OC[C@H]2O[C@@H](n3cnc4c(N)ncnc43)C[C@@H]2O)O1
2 | 63 | 20 | 7.5 | > 90 | 60 | inactive | 10 | inactive | BP(=O)(OP(=O)(O)CP(=O)(O)OC[C@H]1O[C@@H](n2cnc3c(N)ncnc32)[C@H](O)[C@@H]1O)OP(=O)(O)CP(=O)(O)OC[C@H]1O[C@@H](n2cnc3c(N)ncnc32)[C@H](O)[C@@H]1O
3 | 33 | 13 | 13 | > 90 | 20 | 90% | 10 | inactive | Nc1ncnc2c1ncn2[C@@H]1O[C@H](COP(=O)(O)CP(=O)(O)OP(=O)(O)CP(=O)(O)OC[C@H]2O[C@@H](n3cnc4c(N)ncnc43)[C@H](O)[C@@H]2O)[C@@H](O)[C@H]1O
4 | 13 | 9 | – | > 90 | 60 | inactive | 10 | inactive | BP(=O)(OP(=O)(O)CP(=O)(O)OC[C@H]1O[C@@H](n2cnc3c(N)ncnc32)C[C@@H]1O)OP(=O)(O)CP(=O)(O)OC[C@H]1O[C@@H](n2cnc3c(N)ncnc32)C[C@@H]1O
